Source: PubChem BioAssay (several laboratories)
Most compounds without a hit are left out; they make up all but 3.9% or so of the library.
SR-BI uptake up = activators of SR-BI mediated DiI-HDL uptake, primary screen, ldlA[mSR-BI] CHO cells, DiI fluorescence; 3 h; 100 = double the neutral-control signal; activation, % at 12.5 µM; actives 0.096% (n = 320,000);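 active means mean replicate activation of at least 60% and every replicate at or above 60%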;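 further: 0% = median plate neutral-control signal and 100% = twice that signal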
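Assay system: CHO ldlA[mSR-BI] cells, LDL receptor-null, SR-BI overexpressing; medium: Ham's F12 with 0.5% BSA, HEPES 25 mM, pH 7.4; also added: DiI-HDL 10 µg/mL; timing: 3 h uptake period with compound, 37 °C; signal: DiI fluorescence, bottom read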
ABCB6 inh 2 = ABCB6 transporter inhibitors, primary screen, K562-ABCB6 cells, flow cytometry, MLPCN library. ATP-binding cassette sub-family B member 6 (Homo sapiens), Q9NP58. K562-ABCB6 porphyrin accumulation, 1 h; hits give low values. fluorescence ratio to DMSO, % at 10 µM. actives 0.19% (n = 360,000);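 active means fluorescence ratio to DMSO below 75%, the collection mean minus 3 SD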;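 further: signal is porphyrin accumulated inside mitochondria; 100% equals median channel fluorescence of DMSO control wells; lower ratio means ABCB6 inhibition with less porphyrin fluorescence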
HIF act = HIF pathway transcriptional activators, primary screen, cell-based, U2OS HRE-luciferase, luminescence; AID 1910, 2009; U2OS HRE-luciferase reporter; normalized: DMSO 0%, desferrioxamine 100%; activation, % at 7.5 µM (by protocol); actives 0.32% (n = 300,000);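 active means mean activation of at least 10% of the iron chelator positive control signal, with at least half of replicates also reaching 10%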
SR-BI HDL uptake = inhibitors of SR-BI mediated HDL lipid uptake, primary screen, ldlA[mSR-BI] cells, fluorescence, single point; Scavenger receptor class B member 1 (Mus musculus), Q61009; ldlA[mSR-BI] CHO cells, DiI-HDL uptake fluorescence, 3 h; inhibition, % at 12.5 µM; actives 0.96% (n = 320,000);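 active means mean replicate inhibition of at least 70% and a set share of replicates each scoring 70 or more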;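 further: 0% = median of neutral control wells and 100% = median of positive control wells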
Target sequence (Q61009 whole entry, looked up): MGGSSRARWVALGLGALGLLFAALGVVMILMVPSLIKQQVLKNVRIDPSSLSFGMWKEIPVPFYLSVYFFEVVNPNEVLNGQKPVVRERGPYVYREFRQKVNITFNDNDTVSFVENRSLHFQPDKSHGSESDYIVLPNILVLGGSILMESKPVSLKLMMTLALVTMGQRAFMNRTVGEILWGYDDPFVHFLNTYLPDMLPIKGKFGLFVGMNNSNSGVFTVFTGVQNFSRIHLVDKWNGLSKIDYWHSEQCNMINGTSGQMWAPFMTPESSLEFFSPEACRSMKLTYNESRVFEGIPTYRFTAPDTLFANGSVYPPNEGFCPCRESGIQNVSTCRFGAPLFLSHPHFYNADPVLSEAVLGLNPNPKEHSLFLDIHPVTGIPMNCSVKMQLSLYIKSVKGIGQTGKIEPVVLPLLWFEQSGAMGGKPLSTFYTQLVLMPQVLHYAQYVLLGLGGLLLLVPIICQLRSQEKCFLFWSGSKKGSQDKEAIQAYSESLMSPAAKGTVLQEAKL
AHR activator = AHR activators, primary screen, cell-based, luminescence, luciferase reporter, human; actives 2.5% (n = 320,000); activation, % at 5 µM; AHR-responsive luciferase reporter cells; Aryl hydrocarbon receptor (Homo sapiens), P35869; in the data active means activation above about 47%;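 further: 0% = vehicle wells and 100% = reference agonist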
GAA850 FXN act = FXN promoter activators, primary screen, cell-based, luciferase luminescence, HEK293 lucGAA850 | HEK293 lucGAA850 FXN promoter luciferase reporter, 24 h; percent of 10 µM SAHA response | activation, % at 6 µM | actives 0.56% (n = 360,000) | AID 540364, 2011;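 active means activation above the average of all compounds screened plus 3 SD, cutoff fixed separately per campaign, cut at about 7.5% in these data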;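 further: 0% = DMSO wells and 100% = 10 µM SAHA wells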
An asterisk follows results filed as active; . = no result given.

SMILES	SR-BI uptake up	ABCB6 inh 2	HIF act	SR-BI HDL uptake	AHR activator	GAA850 FXN act
Brc1ccccc1-n1nnc(-c2nccs2)n1	-4	93	5	4	36	5
CCc1c(C)sc(NC(=S)Nc2cccnc2)c1C(=O)OC	6	102	0	-6	76*	0
Cc1noc(C)c1C(=O)Nc1nc(-c2cccs2)cs1	-8	99	.	8	63*	4
O=C(Nc1nc(-c2ccccc2)ns1)c1cccs1	-8	100	1	8	106*	0
CC(=O)NC(c1ccc(Cl)cc1Cl)c1ccc2cccnc2c1O (centres undefined)	3	94	246*	-3	.	-8
Cc1c(C(=O)N2CCCCC2)c(S(=O)(=O)NCCc2ccc(Cl)cc2)c(C)n1C	2	101	14*	-2	-1	2
CCOc1cc(/C=C/c2ccc3cccc([N+](=O)[O-])c3n2)cc(Cl)c1O	-22	98	0	22	7	5
CCOC(=O)N1CCN(C(=O)CN(Cc2ccc(Cl)cc2)S(C)(=O)=O)CC1	16	94	.	-16	6	0
Cc1ccc(-n2nc(C)c3c2OC(N)=C(C#N)C3c2ccc(C)o2)cc1 (centres undefined)	2	95	0	-2	33	2
O=C(Nc1ccc(F)cc1)N(Cc1cccs1)Cc1cc2cc3c(cc2[nH]c1=O)OCO3	-53	99	1	53	54*	-6
Cn1cc(Cl)c(C(=O)N/N=C/c2ccc3c4c(cccc24)CC3)n1	-27	103	3	27	29	8.0*
COc1ccc(C)cc1Nc1n[n+](-c2ccccc2)c(-c2ccc(OC)c(OC)c2OC)s1	-37	94	1	37	12	-1
CCOC(=O)c1ccc(CN(Cc2ccccc2)S(=O)(=O)c2cccc([N+](=O)[O-])c2)cc1	-54	101	0	54	-4	3
CCOc1ccccc1NC(=O)Nc1ccsc1C(=O)OC	-79	99	0	79*	40	-1
CCCc1cc(=O)[nH]c(Nc2ccc3c(c2)OCCO3)n1	-9	99	-1	9	71*	-6
Cn1c(=O)c2cc3c(nc2n(C)c1=O)CC(c1ccccc1)CC3=O (centres undefined)	-3	94	-1	3	59*	1
CN1CCN(c2ccccc2NC(=O)c2cc3ccccc3o2)CC1	-13	103	0	13	20	3
CC(C)OC(=O)Nc1ccc2c(c1)N(C(=O)CCN1CCOCC1)c1ccccc1CC2	63*	90	1	-63	5	0
COc1cc(NC(=O)c2onc(C)c2Cl)c(OC)cc1Cl	-13	101	0	13	60*	0
CCn1c(=O)[nH]c2cc(C(=O)Nc3cc(C)cc(C)c3)ccc2c1=O	-72	105	0	72*	2	1
COC(=O)c1ccccc1NC(=O)NCc1ccccc1	2	103	0	3	2	4
O=C(Nc1ccccc1-c1nc2ccccc2[nH]1)c1ccc(S(=O)(=O)N2CCCCC2)cc1	-6	97	0	6	.	1
C[C@H]1CN([C@@H](C)CO)C(=O)c2cccc(NC(=O)Nc3ccc(C(F)(F)F)cc3)c2O[C@@H]1CN(C)Cc1ccc(Cl)c(Cl)c1	-75	94	.	75*	8	-10
COc1cccc(/C=N/NC(=O)c2c(-c3ccccc3)noc2C)c1O	-56	94	1	56	4	-7
Cc1cc(NC(=O)CC#N)n(-c2nc3ccccc3[nH]2)n1	-17	96	0	17	13	3
SMILES	SR-BI uptake up	ABCB6 inh 2	HIF act	SR-BI HDL uptake	AHR activator	GAA850 FXN act
O=C(N/C(=C\c1cccnc1)C(=O)N1CCC(O)CC1)c1ccccc1	.	100	0	.	5	0
O=C(N/N=C/c1c(-c2ccccc2)[nH]c2ccccc12)c1cccnc1	-75	97	3	75*	73*	-4
COc1cc(OC)cc(-c2c(-c3cccs3)c3cc(-c4ccc5c(c4)OCO5)ccc3n2C)c1	-58	102	.	58	0	0
COc1ccc(CCn2c(C)cc(C(=O)CSc3nnc(N)s3)c2C)cc1	-27	92	2	27	17	1
Cc1cc(C)n2cc(COc3ccc4ccccc4c3)nc2n1	-7	101	2	7	9	6
Cc1cncc(N2CCN(c3ccccn3)CC2)n1	.	101	.	.	.	0
COc1ccc(CN=Cc2[nH]c3ccc(Br)c(Cl)c3c2O)cc1	0	228	0	0	57*	-3
CCN(CC)c1ccc(/C=N/NC(=O)CNC(=O)C2COc3ccccc3O2)c(O)c1 (centres undefined)	-53	99	19*	53	10	-2
COc1ccc(N=C2S/C(=C\c3ccc(OC(C)C(=O)O)c(OC)c3)C(=O)N2CCc2c[nH]c3ccccc23)cc1 (centres undefined)	-75	94	-1	75*	.	2
COc1ccc(-c2cc(C(=O)Oc3ccc([N+](=O)[O-])cc3)c3ccccc3n2)cc1	-6	96	0	6	8	4
O=C(/C=C/c1ccccc1)NC(=S)NNC(=O)Cc1cccs1	-6	90	0	6	49*	2
CSc1ccccc1NC(=O)C(=O)c1c[nH]c2ccccc12	-44	88	5	44	48*	5
COc1ccc(Nc2nc(N3CCCC3)c3ccccc3n2)cc1	19	108	0	-19	50*	1
CC(NCC(O)COc1ccc(Br)cc1)c1ccccc1 (centres undefined)	9	99	0	-9	0	0
CC(C)(C)NCc1cc(Br)ccc1OCc1cccs1	-14	96	0	14	5	-3
O=C(Nc1nc(-c2ccc(Cl)s2)cs1)c1cccs1	-52	104	2	52	71*	6
Cc1cc(Br)ccc1NC(=O)c1ccc(-n2cncn2)c([N+](=O)[O-])c1	-21	101	-1	21	66*	-2
